The text below walks through data of ChEMBL document CHEMBL4392826, “Prototyping kinase inhibitor-cytotoxin anticancer mutual prodrugs activated by tumour hypoxia: A chemical proof of concept study” (Bioorg Med Chem Lett, 2019).

pIC50: −log10 of the molar value. Where only a bound is given, the exact number is not on record here.

The subject of data set [1] is MDA-MB-468. The data set is described as follows: Cytotoxicity against human MDA-MB-468 cells incubated for 4 hrs under aerobic condition followed by compound washout and measured after 5 days by SRB assay. In kind it is cell-based. The gist of the method:
(§1)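 Antiproliferative IC50 in MDA-MB-468 triple-negative breast or SW620 colon cancer cells, exposed under aerobic or anoxic conditions; mean ± std dev, n = 3.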
Background: Sulforhodamine B stains cellular protein and so reports cell mass.

The test system of data set [2] is MDA-MB-468. The data set is described as follows: Cytotoxicity against human MDA-MB-468 cells incubated for 4 hrs under hypoxic condition followed by compound washout and measured after 5 days by SRB assay. The class given is functional, cell-based. Put shortly: as §1
Data set [3] can be described thus: Ratio of test compound IC50 to melphalan IC50 for human MDA-MB-468 cells incubated for 4 hrs under aerobic condition followed by compound washout and measured after 5 days by SRB assay. The class given is ADME, cell-based. The note with it: read-out: Ratio IC50. The gist of the method: (§2)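 Deactivation ratio: aerobic IC50 of the prodrug divided by the aerobic IC50 of the parent control cytotoxin, in the same cell line (MDA-MB-468 or SW620).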

Data set [4] has as its system MDA-MB-468. The data set is described as follows: Selectivity ratio of IC50 for human MDA-MB-468 cells under aerobic condition to IC50 for human MDA-MB-468 cells under hypoxic condition. The gist of the method: (§3)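 Hypoxic cytotoxicity ratio: aerobic IC50 divided by anoxic IC50 in the same cell line (MDA-MB-468 or SW620).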
The test system of data set [5] is SW-620. As to the kind of experiment: Cytotoxicity against human SW620 cells incubated for 4 hrs under aerobic condition followed by compound washout and measured after 5 days by SRB assay. In kind it is cell-based. Put shortly:
as §1

Data set [6] has as its system SW-620. The data set is described as follows: Cytotoxicity against human SW620 cells incubated for 4 hrs under hypoxic condition followed by compound washout and measured after 5 days by SRB assay. The class given is functional, cell-based. The gist of the method:
as §1

A short description of data set [7]: Ratio of test compound IC50 to melphalan IC50 for human SW620 cells incubated for 4 hrs under aerobic condition followed by compound washout and measured after 5 days by SRB assay. In kind it is ADME, cell-based, SW-620. The following applies: read-out: Ratio IC50. Put shortly: as §2
The test system of data set [8] is SW-620. As to the kind of experiment: Selectivity ratio of IC50 for human SW620 cells under aerobic condition to IC50 for human SW620 cells under hypoxic condition. The gist of the method: as §3
Data set [9] in a line: Aqueous solubility of the compound. The class given is physicochemical. The following applies: buffer.
Data set [10] is described as follows: Ratio of test compound IC50 to floxuridine IC50 for human MDA-MB-468 cells incubated for 4 hrs under aerobic condition followed by compound washout and measured after 5 days by SRB assay. In kind it is ADME, cell-based. The note with it: read-out: Ratio IC50. Put shortly:
(§4)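 Deactivation ratio: aerobic antiproliferative IC50 of the prodrug divided by aerobic IC50 of the parent cytotoxin control (floxuridine). IC50 values were means ± std dev, n = 3, determined in MDA-MB-468 triple-negative breast or SW620 colon cancer cells.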

Data set [11] can be described thus: Ratio of test compound IC50 to floxuridine IC50 for human SW620 cells incubated for 4 hrs under aerobic condition followed by compound washout and measured after 5 days by SRB assay. The following applies: read-out: Ratio IC50. In kind it is ADME, cell-based, SW-620. Put shortly:
as §4

A short description of data set [12]: Electrochemical behavior of the compound assessed as one-elctron reduction potential at 50 uM in pH 7 deaerated phosphate buffered by pulse radiolysis.
A short description of data set [13]: Electrochemical behavior of the compound assessed as one-elctron reduction potential at 0.42 uM in tert-butanol by pulse radiolysis.

Consider `Cc1cc(C)c(/C=C(\C(=O)Nc2ccc(N(CCCl)CCCl)cc2)c2ccccc2[N+](=O)[O-])[nH]1`, for which the pIC50 (commonly the negative decadic logarithm of the IC50, by convention in mol/L) with MDA-MB-468 [1] was 5.08; in the data set with MDA-MB-468 [2], 5.13; in the data set with SW-620 [5], 4.94; with SW-620 [6], 4.90. The results for the selectivity ratio at 4 h in data set [3] and in data set [7] were 8.3 and 6.3, respectively. The “Ratio IC50” value in the data set with MDA-MB-468 [4] was 1.1; with SW-620 [8], below 1. In addition, the solubility entry in data set [9] is “Insoluble”.
For `Cc1cc(C)c(/C=C(\C(=O)OC[C@H]2O[C@@H](n3cc(F)c(=O)[nH]c3=O)C[C@@H]2O)c2ccccc2[N+](=O)[O-])[nH]1`, the pIC50 in the data set on MDA-MB-468 [1] was 4.08; in the data set with MDA-MB-468 [2], 3.61; with SW-620 [5] it was 4.73; in the data set with SW-620 [6] it was 4.86. Also, the selectivity ratio at 4 h turned out to be 3.1 in data set [10] and 19.4 in [11]. The results for the “Ratio IC50” value in the data set on MDA-MB-468 [4] and in the data set on SW-620 [8] were below 1 and 1.3, respectively. Besides, in data set [12], the Activity is -509 mV.
Consider `Cc1cc(C)c(/C=C(\C(=O)Nc2ccc(N(CCO)CCO)cc2)c2ccccc2[N+](=O)[O-])[nH]1`, for which the Activity in data set [13] was -550 mV.
In the case of `Cn1c(COP(=O)(NCCBr)NCCBr)cnc1[N+](=O)[O-]` [EVOFOSFAMIDE], the pIC50 with MDA-MB-468 [1] was 5.36; in the data set on MDA-MB-468 [2] it was 8.21; with SW-620 [5], 4.69; in the data set on SW-620 [6] it was 7.28. In addition, the “Ratio IC50” value is given as 710 in the data set with MDA-MB-468 [4] and 396 in the data set on SW-620 [8].
In the case of `O=c1[nH]c(=O)n([C@H]2C[C@H](O)[C@@H](CO)O2)cc1F` [FLOXURIDINE], the pIC50 with MDA-MB-468 [1] was 4.56; with MDA-MB-468 [2], 4.34; with SW-620 [5] it was 6.02; in the data set on SW-620 [6], 5.83. Moreover, the “Ratio IC50” value in the data set on MDA-MB-468 [4] and with SW-620 [8] was below 1 throughout.
Regarding `N[C@@H](Cc1ccc(N(CCCl)CCCl)cc1)C(=O)O` [MELPHALAN], the pIC50 in the data set on MDA-MB-468 [1] was 6.00; in the data set on MDA-MB-468 [2] it was 6.09; in the data set with SW-620 [5], 5.74; with SW-620 [6], 5.91. Also, the entries for the “Ratio IC50” value in the data set on MDA-MB-468 [4] and with SW-620 [8] were 1.2 and 1.5, respectively.
On to `Nc1n[n+]([O-])c2ccccc2[n+]1[O-]` [TIRAPAZAMINE], for which the pIC50 with MDA-MB-468 [1] is 3.98; in the data set with MDA-MB-468 [2], 5.88; in the data set on SW-620 [5], 4.04; in the data set on SW-620 [6] it was 5.92. Also, the “Ratio IC50” value in the data set with MDA-MB-468 [4] is recorded as 81; with SW-620 [8], 76.
